In the library only some 2.2% were active in any assay of this set; here they are far more common.
DDE Tn6 FP inh – DD(E)-Tn6 binding inhibition, primary FP screen; P02675; Fibrin DD(E) TRITC-Tn6 fluorescence polarization displacement; inhibition, % at 8.3 µM; hit rate 0.21% among 370,000;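 active = inhibition above a per-campaign cutoff: mean of compounds within control limits plus 3 SD, cut at about 15% in these data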;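 note: 0% = median of all compound wells on the plate and 100% = blocking peptide control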
Target sequence (P02675 whole entry, looked up): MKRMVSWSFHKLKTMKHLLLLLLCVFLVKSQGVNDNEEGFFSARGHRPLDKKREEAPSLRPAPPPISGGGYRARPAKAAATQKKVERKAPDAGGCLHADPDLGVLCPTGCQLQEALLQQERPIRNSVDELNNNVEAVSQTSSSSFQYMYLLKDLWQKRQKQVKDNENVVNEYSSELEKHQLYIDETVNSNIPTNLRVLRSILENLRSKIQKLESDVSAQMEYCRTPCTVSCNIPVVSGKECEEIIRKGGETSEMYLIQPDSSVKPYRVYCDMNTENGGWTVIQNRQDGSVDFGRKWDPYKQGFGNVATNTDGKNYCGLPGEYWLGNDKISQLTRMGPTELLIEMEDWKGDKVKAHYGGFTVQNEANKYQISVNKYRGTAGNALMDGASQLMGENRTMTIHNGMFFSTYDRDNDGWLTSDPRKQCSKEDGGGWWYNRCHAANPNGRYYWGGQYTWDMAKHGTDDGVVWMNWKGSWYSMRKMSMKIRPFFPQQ
SKN-1 block – C. elegans SKN-1 inhibition. hit rate 0.49% among 360,000. AID 624304. C. elegans VP596 Pgst-4::GFP/RFP ratio, acrylamide-induced, 24 h. inhibition, % at 21.8 µM;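 active = interference check ratio from 0.5 to 1.5 plus GFP to RFP signal ratio inhibition reaching or exceeding a fixed threshold, cut at about 30% in these data, passing the limit was not always enough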
MT1-MMP act inh – blocks activation of human MT1-MMP; P50281; HT1080 RFP-PRO-GFP cells, GFP/RFP ratio fluorescence, overnight; percent of plate control window, DMSO zero; GFP/RFP ratio change, % at 20 µM; hit rate 0.061% among 360,000; AID 651647;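 active = GFP/RFP ratio change of at least 30% with cell ATP level not reduced by more than half and red fluorescence within 50% of control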
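Assay system: HT1080 RFP-PRO-GFP cells. Benchmarks: DMSO vehicle wells and RFP-L50D-GFP reporter cell wells. Times: overnight cell settling, then overnight compound exposure, 37 °C, 5% CO2. Compound: 20 µM single dose, 1% DMSO. Read-out basis: GFP/RFP fluorescence ratio.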
KLK7 zymogen act – proKLK7 (human) activation, primary screen; P49862; purified proKLK7, EDANS-DABCYL substrate fluorescence; 100% is mature enzyme control, 0% vehicle; activation, % at 7 µM; hit rate 0.9% among 370,000;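 active = activation above the mean of all tested compounds plus 3 SD, computed per campaign excluding outliers beyond control limits, cut at about 13% in these data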
Neddylation inh – cullin neddylation inhibition; P61081+Q13564; TR-FRET cullin neddylation, biochemical; calls only at 25 µM; hit rate 0.58% among 360,000; in the data active = inhibition above about 36%
Tn7 DDE FP – DD(E)-Tn7 binding inhibition, primary FP screen | P02675 | FP displacement of FITC-Tn7 peptide from fibrin DD(E); 0% = median of compound wells per plate | inhibition, % at 8.3 µM | hit rate 0.13% among 370,000 | AID 720508;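 active = inhibition above the mean of compounds falling within the control limits plus 3 SD of them, cut at about 14% in these data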;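 note: 0% = plate median of compound wells and 100% = 10 µM Aha-Tn7 peptide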
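Measure: % inhibition scaled between sample-field median and high-control FP; Test system: human fibrin DD(E); Quantity: 2 µM final DD(E) protein; Doses: one dose, 8.3 µM nominal; Schedule: compound with protein 10 min, then 3 h after probe, room temperature; Detection: fluorescence polarization; Medium: Tris buffer with calcium and detergent, pH 7.8.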
KLK7 act conf – confirmation of human kallikrein-7 zymogen activators. purified proKLK7, EDANS-DABCYL substrate fluorescence; scaled: vehicle 0, mature enzyme 100. shares compounds with KLK7 zymogen act. hit rate 68% among 3,200. activation, % at 7 µM;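 active = activation, as change over the incubation, above the mean of all tested compounds plus 3 SD, cut at about 13% in these data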
EDANS interfere – fluorescence interference counter-screen for KLK7 activators; shares compounds with KLK7 zymogen act; EDANS-DABCYL substrate fluorescence interference, no enzyme, 4 h; solvent 0%, active enzyme control 100%; activation, % at 7 µM; hit rate 80% among 3,200; AID 686952;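 active = activation above the all-compound mean plus 3 SD, ignoring values outside control-based bounds, cut at about 4.8% in these data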;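 note: value is the 4 h activation minus the activation read at time zero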
Starred values were filed as active, the others as inactive; i = inactive; . = no result shown.

SMILES | DDE Tn6 FP inh | SKN-1 block | MT1-MMP act inh | KLK7 zymogen act | Neddylation inh | Tn7 DDE FP | KLK7 act conf | EDANS interfere
O=C1C=C(NCc2ccncc2)CC(c2ccccc2)C1 (stereo not drawn) | 2 | -14 | 2 | 0 | i | 6 | . | .
COc1cc2c3nnc(-c4ccccc4)c-3cn(Cc3ccc(F)cc3)c2cc1OC | 0 | -2 | -42 | 28* | . | -2 | -28 | -25
CCOc1ccc(CCNC(=O)COC(=O)c2nccnc2N)cc1OCC | 0 | 1 | 0 | 30* | i | -1 | 63* | 55*
COC(=O)[C@H](Cc1c[nH]c2ccccc12)NC(=O)Nc1ccccc1OC | -1 | -7 | 0 | 0 | i | 3 | . | .
CCOC(=O)C(=CNc1cc(C)nn1-c1ccc(C)cc1)C(=O)OCC | 11 | 2 | -9 | 1 | i | 1 | . | .
CCCc1cc(=O)oc2c3c(cc(OCC(=O)NCCCn4ccnc4)c12)OC(C)(C)CC3 | 5 | 10 | 2 | 17* | . | -1 | -37 | -40
C/C(=N\NC(=O)C(O)c1ccccc1)c1ccc(C)s1 (stereo not drawn) | 0 | -12 | -3 | -1 | i | 4 | . | .
CC(C)(C)c1ccc(S(=O)(=O)/N=C2\C=C(NS(=O)(=O)c3ccccc3)C(=O)c3ccccc32)cc1 | -4 | 9 | 10 | 1 | i | 2 | . | .
COc1cccc(N2C(N)=NC(N)=NC2(C)C)c1 | 1 | 14 | 1 | 0 | i | -1 | . | .
Nc1c(C(=O)NCCc2ccccc2)sc2nc(N3CCOCC3)c3c(c12)CCCC3 | 8 | 15 | 1 | 152* | i | 3 | -19 | -21
Nc1ccc2nc(-c3ccccc3)c(-c3ccccc3)nc2c1 | -4 | 1 | -35 | -8 | i | -6 | . | .
CCOC(=O)c1cc2c(=O)n3ccccc3nc2n(C(C)C)c1=NC(=O)c1ccco1 | 7 | 1 | -2 | 44* | . | -5 | 59* | 51*
CCOC(=O)c1ccc(S(=O)(=O)N2CCC(C(=O)N3CCN(c4ccccc4OC)CC3)CC2)cc1 | 1 | 17 | 19 | 0 | i | 4 | . | .
CCOC(=O)C(=O)Cc1nc2ccccc2s1 | -6 | -2 | -36 | 13* | i | -5 | 4 | 5.3*
CSc1ccc(-c2cccc3nncn23)cc1 | 2 | 6 | 4 | 21* | . | -8 | 26* | 25*
COc1cc(/C=C/c2nc3ccccc3c(=O)[nH]2)ccc1O | -7 | 7 | -6 | 17* | i | 0 | -1 | 3
CC1(C)Oc2cc3oc(C(=O)O)cc(=O)c3cc2-c2ccccc21 | 0 | -2 | -13 | 100* | . | -2 | 68* | 67*
CN(C(=O)C1Cc2c(-c3ccc(Cl)cc3)ccnc2O1)c1ccccc1 (stereo not drawn) | -2 | 14 | -1 | 0 | i | 6 | . | .
O=C1C(=Cc2cccs2)CCc2ccccc21 | 2 | . | . | 0 | . | -4 | . | .
Cc1ccc(CNC(=O)CCc2c(C)nc3c(c(C)nn3-c3ccc(C)cc3)c2C)cc1 | 6 | 18 | -1 | 0 | i | -2 | . | .
Cc1ccc(NC(=O)/C(=C/c2cccc(Br)c2)NC(=O)c2ccco2)cc1 | 0 | 6 | -16 | -2 | i | -10 | . | .
CCCS(=O)(=O)NC(=O)C1(C)CCCN(C(=O)c2cccnc2Oc2ccccc2)C1 (stereo not drawn) | 6 | 5 | -1 | 0 | i | 4 | . | .
CCc1cc2c(=O)c(-c3nc4ccccc4[nH]3)coc2c(CN2CCCCC2C)c1O (stereo not drawn) | -9 | 0 | 2 | -1 | i | 2 | . | .
Cc1cc(C)cc(NC(=O)C2CC(=O)n3ncnc3N2)c1 (stereo not drawn) | 1 | 3 | 2 | 0 | i | 1 | . | .
CCc1nc(SCC(=O)N2CCc3cc(OC)c(OC)cc3C2)c(C#N)cc1C | -6 | -2 | -1 | 13* | i | -6 | 1 | 0
SMILES | DDE Tn6 FP inh | SKN-1 block | MT1-MMP act inh | KLK7 zymogen act | Neddylation inh | Tn7 DDE FP | KLK7 act conf | EDANS interfere
O=C(CC1Sc2ccccc2NC1=O)OCc1cc(=O)oc2cc(O)ccc12 (stereo not drawn) | -3 | 4 | -5 | 188* | . | 3 | 272* | 279*
Cc1cccc(OCC(=O)Nc2ccc(C(=O)Nc3ccccc3C(=O)O)cc2)c1 | -5 | 10 | 1 | 0 | i | -6 | . | .
CCOC(=O)c1[nH]c2cc3c(cc2c1NC(=O)CN1CCC2(CC1)OCCO2)OCO3 | -9 | 9 | 4 | 11 | . | -5 | . | .
Cc1cc(=O)oc2c(CN3CCCC3)c(O)c(Cl)cc12 | 7 | 24 | -1 | 46* | . | 2 | 62* | 72*
Cc1ccccc1N1C(=O)c2cccc3c(N(C)CCO)ccc(c23)C1=O | 4 | 5 | -330 | 13* | i | 11 | 9 | 10*
O=C(NCC(=O)N(Cc1ccco1)C(C(=O)NC1CCCC1)c1ccncc1)c1cccs1 (stereo not drawn) | -3 | -2 | -2 | 0 | i | -7 | . | .
Cc1ccccc1OCC(=O)N/N=C/c1ccc(N(C)C)cc1 | 7 | 3 | 3 | -2 | . | -2 | . | .
Cn1cccc1-c1cc(C(=O)N/N=C/c2ccc([N+](=O)[O-])cc2)[nH]n1 | 2 | 1 | 1 | 0 | i | 1 | . | .
COc1ccc2[nH]c(C)c(C(=O)CN3CCc4cc(OC)c(OC)cc4C3)c2c1 | 2 | 6 | 3 | 17* | i | -5 | 9 | 8.4*
Cc1cc(N2CCN(C)CC2)n2cc(-c3ccc(F)cc3)nc2n1 | 1 | 18 | 0 | 32* | . | 0 | 6 | 6.5*
Cc1cc(C)c2c(N)c(C(=O)Nc3ccccc3F)sc2n1 | -6 | 10 | -2 | 23* | . | -3 | -14 | -14
COc1ccc(-c2cc3ccc(OC(C)C(=O)O)cc3oc2=O)cc1 (stereo not drawn) | 5 | -8 | -20 | 70* | i | -6 | 70* | 68*
C=CCn1c(=N)c(C(=O)NCCCOC)cc2c(=O)n3ccccc3nc21 | 5 | 12 | -3 | 136* | i | -5 | 57* | 67*
CN1CCN(C(=O)c2cc3c(ccc4ccccc43)oc2=O)CC1 | 0 | -6 | -3 | 56* | . | -3 | 22* | 21*
O=C(CN(Cc1cccs1)C(=O)CNS(=O)(=O)c1ccccc1)NCc1ccco1 | -3 | 1 | 4 | 0 | i | 5 | . | .
CCOC(=O)CC(=O)CSc1nc2c(cc1C#N)CCCCCC2 | 7 | 4 | -8 | 13* | . | -3 | 60* | 58*
CC(=O)Oc1cc(OC(C)=O)c2c(=O)c(-c3ccc4c(c3)OCCCO4)c(C)oc2c1 | 0 | -1 | 0 | 29* | . | -2 | 169* | 137*

Screening results: PubChem BioAssay, several laboratories
